The source of these data is ChEMBL document CHEMBL1142708, “Synthesis, characterization, and comparative in vitro cytotoxicity studies of platinum(II), palladium(II), and gold(III) methylsarcosinedithiocarbamate complexes” (J Med Chem, 2005).

One assay deals with HL-60. Nature of the assay: Concentration of the compound required to inhibit cell growth by 50% towards human HL60 tumor cell lines by the trypan blue dye exclusion test after 72 h. It is filed as functional, cell-based. In outline:
(§1)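 Cells were seeded in IMDM with 10% heat-inactivated FCS, penicillin/streptomycin and L-glutamine at 37 °C under 5% CO2, at 5.0 × 10^4 cells·mL-1 for HeLa and 2.0 × 10^5 cells·mL-1 for HL60. Compounds were taken from DMSO stocks into IMDM (final DMSO 0.1%). After 72 h, cells were stained for 2 min with 0.25% trypan blue plus 5% FCS, and viable cells were counted by phase-contrast microscopy. IC50 was taken as 50% growth inhibition versus control.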

A further assay concerns HeLa. Nature of the assay: Concentration of the compound required to inhibit cell growth by 50% towards human HeLa tumor cell lines by the trypan blue dye exclusion test after 72 h. Type of assay: functional, cell-based. In outline: as §1

With CISPLATIN, the IC50 came to 1.7 µM with HL-60 and 1.2 µM with HeLa.
As to [Au(MSDT)Br2], the IC50 is 0.8 µM with HL-60 and 1.8 µM with HeLa.
For [Au(MSDT)Cl2] the same measures were 0.9 µM and 1.7 µM.
Consider [Pd(MSDT)Br]n, for which the IC50 with HL-60 came out at 3.7 µM; in the assay with HeLa, 5 µM.
With [Pd(MSDT)Cl]n, the IC50 with HL-60 was 3.8 µM; with HeLa, 6 µM.
For [Pd(MSDTM)Br2] the same measures were more than 15 µM and more than 15 µM.
In the same order, the values of [Pt(MSDT)Br]n are more than 15 µM and more than 15 µM.
For [Pt(MSDT)Cl]n the same measures were more than 15 µM and more than 15 µM.
Regarding [Pt(MSDTM)Br2], the half-inhibitory concentration (IC50) in the assay on HL-60 and in the assay with HeLa was more than 15 µM in each case.

As a reminder, the IC50 is the midpoint of a concentration-inhibition curve.
